Measured values published in ChEMBL document CHEMBL3763071, “Selective Human Estrogen Receptor Partial Agonists (ShERPAs) for Tamoxifen-Resistant Breast Cancer” (J Med Chem, 2016).
The source made the active and inactive calls. No cut-off for these calls is given here.

Test system: not listed separately
Assay: Antiproliferative activity against tamoxifen resistant human MCF7:5C cells assessed as inhibition of cell growth at 1 nM after 9 days by MTS assay
Assay type: functional
Settings: 216 h
Summary of the method: (§1)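 Tamoxifen-resistant MCF-7:5C cells (long-term estrogen-deprived MCF-7:ws8, phenol red-free RPMI with charcoal-dextran FBS) seeded 5000/well overnight, treated at 1, 10 or 100 nM with renewal every 3 days. […] Triplicates in at least three passages.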

Structure (SMILES) | inhibition at 0.001 µM
O=C(c1ccc(O)cc1)c1sc2cc(O)ccc2c1-c1ccc(F)cc1 | 95.4%
C#Cc1ccc(C(=O)c2sc3cc(O)ccc3c2-c2ccc(F)cc2)cc1 | 31.4%
Oc1ccc(Oc2sc3cc(O)ccc3c2-c2ccc(F)cc2)cc1 [TTC-352] | 50.6%
O=C(c1sc2cc(O)ccc2c1-c1ccc(F)cc1)C1CCCCC1 | 21.4%
CN(C)c1ccc(C(=O)c2sc3cc(O)ccc3c2-c2ccc(F)cc2)cc1 | 4.1%
O=C(c1ccc(C(F)(F)F)cc1)c1c(-c2ccc(F)cc2)sc2cc(O)ccc12 | 55.6%
Cc1ccc(C(=O)c2sc3cc(O)ccc3c2-c2ccc(F)cc2)cc1 | 13.3%
N#Cc1ccc(C(=O)c2sc3cc(O)ccc3c2-c2ccc(F)cc2)cc1 | 2%
Cc1ccc(C(=O)c2c(-c3ccc(O)cc3)sc3cc(O)ccc23)cc1 | 11.5%

Test system: not listed separately
Assay: Antiproliferative activity against tamoxifen resistant human MCF7:5C cells assessed as inhibition of cell growth at 100 nM after 9 days by MTS assay
Assay type: functional
Settings: 216 h
Summary of the method: as §1

Structure (SMILES) | inhibition at 0.1 µM
O=C(c1ccc(O)cc1)c1sc2cc(O)ccc2c1-c1ccc(F)cc1 | 100%
C#Cc1ccc(C(=O)c2sc3cc(O)ccc3c2-c2ccc(F)cc2)cc1 | 85.6%
Oc1ccc(Oc2sc3cc(O)ccc3c2-c2ccc(F)cc2)cc1 [TTC-352] | 123%
O=C(c1sc2cc(O)ccc2c1-c1ccc(F)cc1)C1CCCCC1 | 147%
CN(C)c1ccc(C(=O)c2sc3cc(O)ccc3c2-c2ccc(F)cc2)cc1 | 111%
O=C(c1ccc(C(F)(F)F)cc1)c1c(-c2ccc(F)cc2)sc2cc(O)ccc12 | 108%
Cc1ccc(C(=O)c2sc3cc(O)ccc3c2-c2ccc(F)cc2)cc1 | 110%
N#Cc1ccc(C(=O)c2sc3cc(O)ccc3c2-c2ccc(F)cc2)cc1 | 64.2%
Cc1ccc(C(=O)c2c(-c3ccc(O)cc3)sc3cc(O)ccc23)cc1 | 109%

Molecular target: T1, Estrogen receptor (Homo sapiens) (UniProt P03372)
T1 sequence (whole entry): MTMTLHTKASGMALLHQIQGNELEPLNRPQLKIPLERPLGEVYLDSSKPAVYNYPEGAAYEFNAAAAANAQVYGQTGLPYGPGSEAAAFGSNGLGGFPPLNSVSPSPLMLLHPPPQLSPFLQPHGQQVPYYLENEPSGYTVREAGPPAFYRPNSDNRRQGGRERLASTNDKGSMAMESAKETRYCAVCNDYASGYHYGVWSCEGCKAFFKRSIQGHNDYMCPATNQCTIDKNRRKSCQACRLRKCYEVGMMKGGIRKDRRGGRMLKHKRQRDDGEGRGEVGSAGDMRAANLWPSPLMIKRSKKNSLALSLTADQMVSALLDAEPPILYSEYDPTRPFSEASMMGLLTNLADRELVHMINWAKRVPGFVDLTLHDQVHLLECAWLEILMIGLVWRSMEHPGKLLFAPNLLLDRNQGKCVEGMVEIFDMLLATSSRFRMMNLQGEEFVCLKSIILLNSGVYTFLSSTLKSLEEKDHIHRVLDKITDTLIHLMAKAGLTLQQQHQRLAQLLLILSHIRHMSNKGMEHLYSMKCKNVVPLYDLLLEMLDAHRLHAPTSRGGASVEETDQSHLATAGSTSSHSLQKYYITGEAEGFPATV
Assay: Partial agonist activity at biotinylated ERalpha LBD (unknown origin) assessed as inhibition of E2-induced SRC3 coactivator recruitment after 1 hr by TR-FRET assay
Settings: not given

Structure (SMILES) | Activity
C#Cc1ccc(C(=O)c2sc3cc(O)ccc3c2-c2ccc(F)cc2)cc1 | Active
Oc1ccc(Oc2sc3cc(O)ccc3c2-c2ccc(F)cc2)cc1 [TTC-352] | Active

Molecular target: T2, Estrogen receptor (Homo sapiens, UniProt P03372)
T2 sequence (P03372 whole entry): T1 sequence (whole entry)
Assay: Agonist activity at estrogen receptor alpha in human MCF7:WS8 cells after 18 hrs by dual luciferase reporter assay
Assay type: cell-based
Settings: not given

Structure (SMILES) | EC50
Oc1ccc2cc(-c3ccc(F)cc3)sc2c1 | Not Active
Oc1ccc2c(-c3ccc(F)cc3)csc2c1 | Not Active

Same assay, conditions: read-out: EC50

Structure (SMILES) | EC50
O=C(c1ccc(O)cc1)c1sc2cc(O)ccc2c1-c1ccc(F)cc1 | 0.2 nM
C#Cc1ccc(C(=O)c2sc3cc(O)ccc3c2-c2ccc(F)cc2)cc1 | 5.3 nM
Oc1ccc(Oc2sc3cc(O)ccc3c2-c2ccc(F)cc2)cc1 [TTC-352] | 0.8 nM
O=C(c1sc2cc(O)ccc2c1-c1ccc(F)cc1)C1CCCCC1 | 1 nM
CN(C)c1ccc(C(=O)c2sc3cc(O)ccc3c2-c2ccc(F)cc2)cc1 | 30.6 nM
O=C(c1ccc(C(F)(F)F)cc1)c1c(-c2ccc(F)cc2)sc2cc(O)ccc12 | 61.5 nM
Cc1ccc(C(=O)c2sc3cc(O)ccc3c2-c2ccc(F)cc2)cc1 | 717 nM
N#Cc1ccc(C(=O)c2sc3cc(O)ccc3c2-c2ccc(F)cc2)cc1 | 58.7 nM
Cc1ccc(C(=O)c2c(-c3ccc(O)cc3)sc3cc(O)ccc23)cc1 | 2.6 nM

Test system: not listed separately
Assay: Cytotoxicity against human MCF7:WS8 cells at 0.1 to 1 uM after 3 days by MTT assay
Assay type: cell-based
Settings: mcf7:ws8, 72 h

Structure (SMILES) | Activity
O=C(c1ccc(O)cc1)c1sc2cc(O)ccc2c1-c1ccc(F)cc1 | Non-toxic
C#Cc1ccc(C(=O)c2sc3cc(O)ccc3c2-c2ccc(F)cc2)cc1 | Non-toxic
Oc1ccc(Oc2sc3cc(O)ccc3c2-c2ccc(F)cc2)cc1 [TTC-352] | Non-toxic
O=C(c1sc2cc(O)ccc2c1-c1ccc(F)cc1)C1CCCCC1 | Non-toxic
CN(C)c1ccc(C(=O)c2sc3cc(O)ccc3c2-c2ccc(F)cc2)cc1 | Non-toxic
O=C(c1ccc(C(F)(F)F)cc1)c1c(-c2ccc(F)cc2)sc2cc(O)ccc12 | Non-toxic
Cc1ccc(C(=O)c2sc3cc(O)ccc3c2-c2ccc(F)cc2)cc1 | Non-toxic
N#Cc1ccc(C(=O)c2sc3cc(O)ccc3c2-c2ccc(F)cc2)cc1 | Non-toxic
Cc1ccc(C(=O)c2c(-c3ccc(O)cc3)sc3cc(O)ccc23)cc1 | Non-toxic

Molecular target: T1, Estrogen receptor (Homo sapiens)
Assay: Partial agonist activity at biotinylated ERalpha LBD (unknown origin) assessed as increase in SRC3 coactivator recruitment after 1 hr by TR-FRET assay
Settings: not given
Summary of the method: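 Biotinylated ERα LBD (1 nM) premixed with streptavidin-terbium (0.25 nM). Fluorescein-labelled SRC3 was titrated with ligand at 20 μM. Incubation ran 1 h at room temperature in the dark. Read-out was TR-FRET: excitation 340 nm, emission 495 and 520 nm, 100-μs delay. Background from parallel wells without LBD was subtracted, and signal was plotted against log SRC3.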

Structure (SMILES) | Activity
C#Cc1ccc(C(=O)c2sc3cc(O)ccc3c2-c2ccc(F)cc2)cc1 | Active
Oc1ccc(Oc2sc3cc(O)ccc3c2-c2ccc(F)cc2)cc1 [TTC-352] | Active

Test system: not listed separately
Assay: Antiproliferative activity against tamoxifen resistant human MCF7:5C cells assessed as inhibition of cell growth at 10 nM after 9 days by MTS assay
Assay type: functional
Settings: 216 h
Summary of the method: as §1

Structure (SMILES) | inhibition at 0.01 µM
O=C(c1ccc(O)cc1)c1sc2cc(O)ccc2c1-c1ccc(F)cc1 | 99.8%
C#Cc1ccc(C(=O)c2sc3cc(O)ccc3c2-c2ccc(F)cc2)cc1 | 79.9%
Oc1ccc(Oc2sc3cc(O)ccc3c2-c2ccc(F)cc2)cc1 [TTC-352] | 104%
O=C(c1sc2cc(O)ccc2c1-c1ccc(F)cc1)C1CCCCC1 | 134%
CN(C)c1ccc(C(=O)c2sc3cc(O)ccc3c2-c2ccc(F)cc2)cc1 | 15.1%
O=C(c1ccc(C(F)(F)F)cc1)c1c(-c2ccc(F)cc2)sc2cc(O)ccc12 | 69.7%
Cc1ccc(C(=O)c2sc3cc(O)ccc3c2-c2ccc(F)cc2)cc1 | 7.4%
Cc1ccc(C(=O)c2c(-c3ccc(O)cc3)sc3cc(O)ccc23)cc1 | 60.2%

Test system: T47D:A18
Assay: Antitumor activity against tamoxifen resistant human T47D:A18 cells overexpressing PKC-alpha xenografted into BALB/c athymic mouse assessed as reduction in tumor size at 100 mg/kg administered via oral gavage daily measured upto 2 weeks
Assay type: functional, organism-based
Settings: not given
Summary of the method: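 T47D:A18/PKCα xenografts established 12 weeks before dosing. Compound given orally at 100 mg/kg daily for 2 weeks in 0.1% Tween 80/10% PEG400/0.5% CMC, plus drinking water replaced by hydrogel suspension at 0.25 mg/mL. Tumor area (length/2 × width/2 × π) by calipers weekly; uteri excised and weighed at sacrifice (control n = 4, treated n = 6).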

Structure (SMILES) | Activity
C#Cc1ccc(C(=O)c2sc3cc(O)ccc3c2-c2ccc(F)cc2)cc1 | Active

Molecular target: T2, Estrogen receptor
Assay: Partial agonist activity at ERalpha in human MCF7:WS8 cells after 18 hrs by luciferase reporter gene assay
Assay type: cell-based
Settings: not given
Summary of the method: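 MCF-7:ws8 cells kept in stripped medium 3 days, then transiently co-transfected (6 h) with 3×ERE-firefly luciferase and pRL-TK Renilla plasmids. […] EC50 and Emax derived; mean ± s.e.m. from at least three passages.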

Structure (SMILES) | EC50
C#Cc1ccc(C(=O)c2sc3cc(O)ccc3c2-c2ccc(F)cc2)cc1 | 5.3 nM
Oc1ccc(Oc2sc3cc(O)ccc3c2-c2ccc(F)cc2)cc1 [TTC-352] | 0.8 nM

Molecular target: T1, Estrogen receptor (Homo sapiens)
Assay: Partial agonist activity at estrogen receptor alpha in human MCF7:WS8 cells at 100 nM after 6 hrs in presence of 100 nM GPR30 inhibitor G15 by luciferase reporter gene assay
Assay type: cell-based
Settings: not given

Structure (SMILES) | Activity
Oc1ccc(Oc2sc3cc(O)ccc3c2-c2ccc(F)cc2)cc1 [TTC-352] | Active

Molecular target: T1, Estrogen receptor (Homo sapiens)
Assay: Antagonist activity at ERalpha in human MCF7:WS8 cells assessed as E2-induced ERE activation after 18 hrs by luciferase reporter gene assay
Assay type: cell-based
Settings: not given
Summary of the method: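 ERE-luciferase reporter in MCF-7:ws8 cells held in stripped medium 3 days, co-transfected with 3×ERE (Xenopus vitellogenin A2)-firefly luciferase and pRL-TK Renilla plasmids for 6 h. […] Average of three passages.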

Structure (SMILES) | inhibition
C#Cc1ccc(C(=O)c2sc3cc(O)ccc3c2-c2ccc(F)cc2)cc1 | Dose-dependent effect
Oc1ccc(Oc2sc3cc(O)ccc3c2-c2ccc(F)cc2)cc1 [TTC-352] | Dose-dependent effect
